Data reported in ChEMBL document CHEMBL3421623 (J Med Chem, 2015).

What was measured:
[1] = biological target: T1, Cytochrome P450 1A2 (Homo sapiens, UniProt P05177); assay: Inhibition of human recombinant CYP1A2 assessed as metabolism of 3-cyano-7-ethoxycoumarin after 30 mins by fluorescence assay; assay type: ADME
T1 sequence (P05177 whole entry): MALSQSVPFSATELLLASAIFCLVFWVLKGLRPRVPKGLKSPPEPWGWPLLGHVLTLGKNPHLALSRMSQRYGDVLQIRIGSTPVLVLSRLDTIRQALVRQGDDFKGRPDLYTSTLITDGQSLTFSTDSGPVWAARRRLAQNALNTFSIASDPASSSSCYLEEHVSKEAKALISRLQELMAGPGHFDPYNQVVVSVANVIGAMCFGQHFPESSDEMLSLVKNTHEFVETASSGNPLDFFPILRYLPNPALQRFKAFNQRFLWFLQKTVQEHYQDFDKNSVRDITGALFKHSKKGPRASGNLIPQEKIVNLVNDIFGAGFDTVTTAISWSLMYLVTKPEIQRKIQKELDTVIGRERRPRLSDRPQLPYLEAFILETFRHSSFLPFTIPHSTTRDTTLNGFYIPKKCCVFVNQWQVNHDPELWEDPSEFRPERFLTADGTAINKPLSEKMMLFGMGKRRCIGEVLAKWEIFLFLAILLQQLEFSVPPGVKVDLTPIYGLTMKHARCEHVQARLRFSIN

[2] = biological target: Cytochrome P450 3A5 (Homo sapiens, UniProt P20815); assay: Inhibition of human recombinant CYP3A5 assessed as metabolism of 7-benzyloxy-4-trifluoromethylcoumarin to HFC after 30 mins by fluorescence assay; assay type: ADME
[3] = biological target: Cytochrome P450 3A4 (Homo sapiens, UniProt P08684); assay: Inhibition of human recombinant CYP3A4 assessed as metabolism of 7-benzyloxy-4-trifluoromethylcoumarin to HFC after 30 mins by fluorescence assay; assay type: ADME
[4] = biological target: Cytochrome P450 2D6 (Homo sapiens, UniProt P10635); assay: Inhibition of human recombinant CYP2D6 after 30 mins by fluorescence assay; assay type: ADME
[5] = biological target: T2, Cytochrome P450 2A6 (Homo sapiens, UniProt P11509); assay: Inhibition of human recombinant CYP2A6 assessed as metabolism of coumarin to 7-hydroxycoumarin after 30 mins by fluorescence assay; assay type: ADME
T2 sequence (P11509 whole entry): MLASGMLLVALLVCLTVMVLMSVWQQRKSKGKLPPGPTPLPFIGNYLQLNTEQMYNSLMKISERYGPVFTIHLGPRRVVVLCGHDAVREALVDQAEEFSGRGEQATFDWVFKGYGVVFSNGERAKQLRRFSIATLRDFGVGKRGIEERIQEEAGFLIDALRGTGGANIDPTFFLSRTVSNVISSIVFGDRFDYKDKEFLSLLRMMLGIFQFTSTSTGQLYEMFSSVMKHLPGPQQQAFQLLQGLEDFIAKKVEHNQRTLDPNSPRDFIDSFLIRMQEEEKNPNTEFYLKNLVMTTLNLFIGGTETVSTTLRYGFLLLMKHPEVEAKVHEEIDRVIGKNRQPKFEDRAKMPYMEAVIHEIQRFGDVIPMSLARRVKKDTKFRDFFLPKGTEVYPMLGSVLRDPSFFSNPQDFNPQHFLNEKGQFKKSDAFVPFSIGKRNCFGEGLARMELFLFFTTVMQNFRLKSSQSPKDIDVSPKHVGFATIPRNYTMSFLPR

[6] = biological target: T3, Estrogen receptor (Homo sapiens) (UniProt P03372); assay: Antiestrogenic effect at estrogen receptor in human MCF7 cells assessed as inhibition of E2-induced progesterone receptor mRNA expression at 1000 nM after 24 hrs by real time quantitative PCR; assay type: cell-based; design: scale not given: the % may be the effect or the level left
T3 sequence (whole entry): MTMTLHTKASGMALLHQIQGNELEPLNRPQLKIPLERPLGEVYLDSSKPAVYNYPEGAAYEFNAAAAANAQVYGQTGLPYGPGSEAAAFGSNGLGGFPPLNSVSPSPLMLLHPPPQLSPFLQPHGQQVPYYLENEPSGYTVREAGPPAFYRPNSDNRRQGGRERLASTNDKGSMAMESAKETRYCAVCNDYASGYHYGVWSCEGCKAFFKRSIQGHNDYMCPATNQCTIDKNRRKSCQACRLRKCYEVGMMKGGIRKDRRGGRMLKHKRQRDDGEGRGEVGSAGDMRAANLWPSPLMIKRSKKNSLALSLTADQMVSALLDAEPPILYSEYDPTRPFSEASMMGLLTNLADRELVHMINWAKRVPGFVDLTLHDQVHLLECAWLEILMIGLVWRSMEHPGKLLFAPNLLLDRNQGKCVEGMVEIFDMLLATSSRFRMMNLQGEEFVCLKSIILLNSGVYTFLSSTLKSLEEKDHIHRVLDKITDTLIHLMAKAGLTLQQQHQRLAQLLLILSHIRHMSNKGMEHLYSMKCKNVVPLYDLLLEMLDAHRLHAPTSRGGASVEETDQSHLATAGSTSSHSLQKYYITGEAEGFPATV
Procedure, shortened: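 MCF-7 cells (10⁵/well) grown in MEM + 10% FBS at 37 °C, 5% CO₂, then preconditioned 72 h in charcoal-stripped FBS. Treated 24 h with 1 μM compound or vehicle (0.1% methanol) plus 10 nM E2 in MEM/10% charcoal-stripped FBS. PGR mRNA extracted after genomic DNA removal and quantified by qPCR (40 cycles, Ct). Reported as % of E2-alone expression (100%); 1 μM endoxifen as positive control.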

[7] = biological target: T4, Estrogen receptor beta (Homo sapiens, UniProt Q92731); assay: Displacement of fluorescein-labeled ES2 from human recombinant ERbeta receptor after 2 hrs by fluorescence polarization assay
Procedure, shortened: (§1)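 Fluorescence polarization competition. Compound in methanol or DMSO mixed with ES2 screening buffer (100 mM potassium phosphate, 100 μg/mL BGG, 0.02% NaN₃). Preformed complex added to final 9 nM ES2 with 30 nM ER-α or 20 nM ER-β. Polarization expressed as % of vehicle control; EC50 from one-site competition fit.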

[8] = biological target: T5, Aromatase (Homo sapiens, UniProt P11511); assay: Inhibition of human recombinant aromatase using 7-methoxy-trifluoromethylcoumarin as substrate assessed as formation of fluorescent metabolite after 30 mins by fluorescence assay
T5 sequence (P11511 whole entry): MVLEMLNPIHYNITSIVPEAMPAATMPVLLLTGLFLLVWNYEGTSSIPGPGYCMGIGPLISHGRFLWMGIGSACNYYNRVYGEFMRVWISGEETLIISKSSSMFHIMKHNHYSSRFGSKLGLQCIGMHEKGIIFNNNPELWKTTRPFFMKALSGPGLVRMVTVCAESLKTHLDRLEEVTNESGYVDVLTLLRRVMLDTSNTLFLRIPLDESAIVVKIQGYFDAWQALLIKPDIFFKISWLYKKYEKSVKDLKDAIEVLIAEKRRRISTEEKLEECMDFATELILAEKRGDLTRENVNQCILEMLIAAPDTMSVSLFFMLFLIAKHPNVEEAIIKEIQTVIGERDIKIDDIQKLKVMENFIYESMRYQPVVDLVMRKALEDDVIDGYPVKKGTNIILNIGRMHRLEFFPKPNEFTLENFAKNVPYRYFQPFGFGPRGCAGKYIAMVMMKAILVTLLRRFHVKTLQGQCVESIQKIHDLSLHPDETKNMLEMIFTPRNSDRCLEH
Procedure, shortened: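 Recombinant human CYP19 with MFC substrate, converted to fluorescent HFC, in 0.1 M potassium phosphate pH 7.4. NADPH-regenerating mix (NADP⁺, MgCl₂, glucose-6-phosphate, G6PDH); compound prewarmed 10 min at 37 °C, then 30 min reaction stopped with Tris base in acetonitrile. Activity as % of vehicle control; IC50 from one-site competition fit; Ki from Lineweaver–Burk data by nonlinear regression.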

[9] = biological target: T6, Estrogen receptor (Homo sapiens, UniProt P03372); assay: Displacement of fluorescein-labeled ES2 from human recombinant ERalpha receptor after 2 hrs by fluorescence polarization assay; procedure, shortened: as §1
T6 sequence (P03372 whole entry): T3 sequence (whole entry)

[10] = biological target: T3, Estrogen receptor (Homo sapiens); assay: Displacement of fluorescein-labeled ES2 from human recombinant ERalpha receptor at 100000 nM after 2 hrs by fluorescence polarization assay
Procedure, shortened: (§2)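 Same ES2 fluorescence polarization setup: 9 nM ES2 with 30 nM ER-α or 20 nM ER-β, in phosphate/BGG buffer, 2 h in the dark. Each compound tested at a single 100000 nM and reported as percent ER competition versus vehicle control. Compounds were E/Z isomer mixtures (mostly 1:1). Mean of at least three experiments.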

[11] = biological target: T4, Estrogen receptor beta; assay: Displacement of fluorescein-labeled ES2 from human recombinant ERbeta receptor at 100000 nM after 2 hrs by fluorescence polarization assay; procedure, shortened: as §2

Sequence of Cytochrome P450 3A4 (P08684 whole entry): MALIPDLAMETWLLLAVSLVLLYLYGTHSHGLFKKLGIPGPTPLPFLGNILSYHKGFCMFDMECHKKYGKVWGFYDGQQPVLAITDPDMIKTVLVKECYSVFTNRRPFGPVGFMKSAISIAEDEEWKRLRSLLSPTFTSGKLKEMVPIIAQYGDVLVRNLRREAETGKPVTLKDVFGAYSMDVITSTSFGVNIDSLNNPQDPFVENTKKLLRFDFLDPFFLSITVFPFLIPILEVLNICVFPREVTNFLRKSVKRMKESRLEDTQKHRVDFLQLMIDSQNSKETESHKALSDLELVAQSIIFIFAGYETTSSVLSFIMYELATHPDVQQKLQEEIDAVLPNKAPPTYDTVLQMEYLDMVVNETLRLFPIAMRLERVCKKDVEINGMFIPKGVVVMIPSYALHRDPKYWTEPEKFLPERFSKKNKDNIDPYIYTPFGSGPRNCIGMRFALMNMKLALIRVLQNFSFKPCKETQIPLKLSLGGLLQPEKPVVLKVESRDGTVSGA
Sequence of Cytochrome P450 3A5 (P20815 whole entry): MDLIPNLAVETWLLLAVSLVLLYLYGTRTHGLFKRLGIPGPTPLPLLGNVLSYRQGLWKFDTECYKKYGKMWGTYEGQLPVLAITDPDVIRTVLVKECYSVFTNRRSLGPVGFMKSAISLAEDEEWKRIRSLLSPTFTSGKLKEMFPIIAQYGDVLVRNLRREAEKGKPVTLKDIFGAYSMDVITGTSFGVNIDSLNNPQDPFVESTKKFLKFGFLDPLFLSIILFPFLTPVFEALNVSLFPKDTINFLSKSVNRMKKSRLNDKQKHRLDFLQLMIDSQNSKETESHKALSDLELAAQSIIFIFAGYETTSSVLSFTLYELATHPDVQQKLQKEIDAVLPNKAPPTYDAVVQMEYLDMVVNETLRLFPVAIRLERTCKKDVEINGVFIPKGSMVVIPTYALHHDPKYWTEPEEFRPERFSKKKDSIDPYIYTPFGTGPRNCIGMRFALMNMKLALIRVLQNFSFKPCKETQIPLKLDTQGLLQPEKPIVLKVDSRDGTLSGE
Sequence of Cytochrome P450 2D6 (P10635 whole entry): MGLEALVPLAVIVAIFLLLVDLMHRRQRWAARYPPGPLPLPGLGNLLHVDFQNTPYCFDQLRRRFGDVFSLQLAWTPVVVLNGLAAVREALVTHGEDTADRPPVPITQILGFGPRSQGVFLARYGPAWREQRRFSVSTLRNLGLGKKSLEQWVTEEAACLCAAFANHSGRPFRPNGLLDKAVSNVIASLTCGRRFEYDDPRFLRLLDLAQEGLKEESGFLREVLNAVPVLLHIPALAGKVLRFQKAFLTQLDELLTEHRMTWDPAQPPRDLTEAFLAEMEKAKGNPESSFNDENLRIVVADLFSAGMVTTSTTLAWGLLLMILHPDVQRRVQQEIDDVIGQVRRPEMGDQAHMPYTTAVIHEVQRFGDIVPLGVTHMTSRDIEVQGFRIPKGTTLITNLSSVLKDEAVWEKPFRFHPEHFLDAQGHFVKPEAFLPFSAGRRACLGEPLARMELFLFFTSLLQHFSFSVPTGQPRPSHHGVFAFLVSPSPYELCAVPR
T4 sequence (Q92731 whole entry): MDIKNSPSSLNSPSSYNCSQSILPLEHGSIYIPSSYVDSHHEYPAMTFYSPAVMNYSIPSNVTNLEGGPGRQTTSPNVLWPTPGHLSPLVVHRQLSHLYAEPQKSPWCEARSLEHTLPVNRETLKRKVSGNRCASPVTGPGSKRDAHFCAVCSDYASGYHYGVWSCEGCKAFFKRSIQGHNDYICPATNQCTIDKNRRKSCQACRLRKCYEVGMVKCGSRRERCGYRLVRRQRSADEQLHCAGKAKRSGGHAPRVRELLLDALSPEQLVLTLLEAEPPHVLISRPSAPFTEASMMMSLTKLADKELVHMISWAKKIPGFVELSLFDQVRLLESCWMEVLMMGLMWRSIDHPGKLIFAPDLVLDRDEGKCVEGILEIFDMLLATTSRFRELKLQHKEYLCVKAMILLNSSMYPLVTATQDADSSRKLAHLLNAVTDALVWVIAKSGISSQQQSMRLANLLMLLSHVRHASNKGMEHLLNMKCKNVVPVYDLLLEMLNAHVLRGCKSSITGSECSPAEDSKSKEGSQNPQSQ

Row | Activity [10] [%] | Activity [11] [%] | inhibition (INH) ([8]; human, 0.5 h) [%] | SMILES | IC50 [1] [nM] | IC50 [2] [nM] | Ki [2] [nM] | IC50 [3] [nM] | Ki [3] [nM] | Ki [4] | inhibition (INH) ([4]; human, recombinant enzyme, 0.5 h) | IC50 [5] [nM] | Ki [5] [nM] | Activity [6] [%] | EC50 [7] [nM] | Ki [1] [nM] | IC50 [4] [nM] | Ki ([4]; read-out: Ki) [nM] | IC50 [8] [nM] | EC50 [9] [nM]
1 |  |  |  | CC/C(=C(/c1ccc(O)cc1)c1ccc(OCCN)cc1)c1ccccc1 (mixture of isomers) | 207 | 723 | 829 | 285 | 375 | Not Active | Not Active | 6370 | 2180 | 32 |  |  |  |  |  | 
2 |  |  |  | CC/C(=C(/c1ccc(O)cc1)c1ccc(OCCN)cc1)c1ccc(O)cc1 (mixture of isomers) | 207 | 556 | 855 | 1880 | 1640 |  |  |  | 710 | 14 | 9.5 | 56 | 3600 | 423 | 45 | 15
3 | 62 | 40 | 27 | CC/C(=C(/c1ccc(O)cc1)c1ccc(OCCCl)cc1)c1ccccc1 (mixture of isomers) |  |  |  |  |  |  |  |  |  |  |  |  |  |  |  | 
